# Measurements from ChEMBL document CHEMBL1944548, “Discovery of kinase spectrum selective macrocycle (16E)-14-methyl-20-oxa-5,7,14,26-tetraazatetracyclo[19.3.1.1(2,6).1(8,12)]heptacosa-1(25),2(26),3,5,8(27),9,11,16,21,23-decaene (SB1317/TG02), a potent inhibitor of cyclin dependent kinases (CDKs), Janus kinase 2 (JAK2), and fms-like tyrosine …” (J Med Chem, 2012).
# Target: Cytochrome P450 2C19 (Homo sapiens, UniProt P33261)
# Assay: Inhibition of CYP2C19 in human liver microsomes using mephenytoin as substrate after 60 mins by LC-MS/MS analysis
# Type: ADME, Microsome
# Summary of the method: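 Human liver microsomes (0.5 mg/mL for CYP2C19, 1 mg/mL for CYP2C9), NADPH 1 mM, test at 0.05−25 μM (DMSO 0.35% final), 37 °C; probes mephenytoin 25 μM (CYP2C19) and tolbutamide 120 μM (CYP2C9), 60 min each. IC50 from decrease in metabolite formation vs vehicle.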
# Chain of Cytochrome P450 2C19 (P33261 whole entry): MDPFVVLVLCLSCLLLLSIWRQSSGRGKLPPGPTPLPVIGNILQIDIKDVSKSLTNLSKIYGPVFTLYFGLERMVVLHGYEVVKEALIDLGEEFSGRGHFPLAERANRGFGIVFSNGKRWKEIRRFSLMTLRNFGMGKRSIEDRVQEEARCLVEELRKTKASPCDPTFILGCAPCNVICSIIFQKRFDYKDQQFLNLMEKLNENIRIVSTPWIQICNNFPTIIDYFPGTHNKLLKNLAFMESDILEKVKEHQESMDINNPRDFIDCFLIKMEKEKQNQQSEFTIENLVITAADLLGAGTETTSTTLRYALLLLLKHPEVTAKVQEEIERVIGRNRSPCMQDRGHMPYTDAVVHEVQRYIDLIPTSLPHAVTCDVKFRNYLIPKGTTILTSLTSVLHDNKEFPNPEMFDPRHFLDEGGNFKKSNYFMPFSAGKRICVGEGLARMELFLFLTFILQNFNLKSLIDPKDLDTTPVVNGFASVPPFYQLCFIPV
smiles,measurement,value
CN1C/C=C/CCOc2cccc(c2)-c2ccnc(n2)Nc2cccc(c2)C1 [ZOTIRACICLIB],IC50,> 25 µM
